Columns and labels:
[1] = system: EBV-positive nasopharyngeal cell line; assay: EBV-positive nasopharyngeal colony count obtained from the examination of uniform plate surface areas after a dose of 1.34 ug/mL; type: functional, human gammaherpesvirus 4
Outline: (§1)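 Modified clonogenic assay in D98/HR1 cells from 3-4-day-old monolayer cultures. Drug diluted into warm McCoy's 5A medium; quinones first dissolved in dichloromethane, then diluted in 95% ethanol. Cells at 4.0 × 10^5/mL exposed for 1 h at 37 °C, washed twice, then plated in 0.3% agar CMRL 1066 medium over a 0.5% agar base, 6.7 × 10^4 cells/plate. Survival is expressed relative to control.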

Mus musculus [2] = assay: Base line measurement at a sample size of 3 after fourth week of 20 mg/kg dose administration; type: functional
Outline: (§2)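 Nude mice pretreated with 0.5 mL rabbit anti-mouse thymocyte serum s.c., inoculated s.c. 7 days later with 1×10^7 D98/HR1 cells in PBS, and given a second serum dose two weeks later. Dosing started at tumors ~2-3 mm diameter, daily for 14 days, then 2 weeks off. Dose per kg from daily individual weights; Klucel vehicle. Group mean tumor volume (mm3) adjusted by analysis of covariance for base line.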

Mus musculus [3] = assay: Base line measurement at a sample size of 5 after second week of 5 mg/kg dose administration; type: functional; outline: as §2
Mus musculus [4] = assay: Base line measurement at a sample size of 3 after first week of 20 mg/kg dose administration; type: functional; outline: as §2
[5] = system: EBV-positive nasopharyngeal cell line; assay: Percent colony reduction in cell growth in EBV-positive nasopharyngeal cell lines after administration of 0.67 ug/mL dose; type: functional, human gammaherpesvirus 4
Outline: (§3)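 D98/HR1 cells from 3-4-day monolayer cultures, suspended at 4.0×10^5/mL and exposed to drug for 1 h at 37 °C. Quinones dissolved in dichloromethane, diluted in 95% ethanol, then in warm McCoy's 5A. Cells washed twice, plated in agar over an agar base at 6.7×10^4 cells/plate. Colony survival expressed relative to control, as percent reduction.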

[6] = system: EBV-positive nasopharyngeal cell line; assay: Percent colony reduction in cell growth in EBV-positive nasopharyngeal cell lines after administration of 1.34 ug/mL dose; type: functional, human gammaherpesvirus 4; outline: as §3
[7] = system: EBV-positive nasopharyngeal cell line; assay: EBV-positive nasopharyngeal colony count obtained from the examination of uniform plate surface areas after a dose of 2.68 ug/mL; type: functional, human gammaherpesvirus 4; outline: as §1
[8] = system: EBV-positive nasopharyngeal cell line; assay: Percent colony reduction in cell growth in EBV-positive nasopharyngeal cell lines after administration of 6.28 ug/mL dose; type: functional, human gammaherpesvirus 4; details: in the assay text read “2.68 ug/mL” for “6.28 ug/mL”; outline: as §3
Mus musculus [9] = assay: Base line measurement at a sample size of 5 after first week of 5 mg/kg dose administration; type: functional; outline: as §2
[10] = system: EBV-positive nasopharyngeal cell line; assay: Percent colony reduction in cell growth in EBV-positive nasopharyngeal cell lines after administration of 0.2 ug/mL dose; type: functional, human gammaherpesvirus 4; outline: as §3
Mus musculus [11] = assay: Base line measurement at a sample size of 3 after second week of 20 mg/kg dose administration; type: functional; outline: as §2
[12] = system: EBV-positive nasopharyngeal cell line; assay: EBV-positive nasopharyngeal colony count obtained from the examination of uniform plate surface areas after a dose of 0.2 ug/mL; type: functional, human gammaherpesvirus 4; outline: as §1
[13] = system: EBV-positive nasopharyngeal cell line; assay: EBV-positive nasopharyngeal colony count obtained from the examination of uniform plate surface areas after a dose of 0.67 ug/mL; type: functional, human gammaherpesvirus 4; outline: as §1
Mus musculus [14] = assay: Base line measurement at a sample size of 5 after fourth week of 5 mg/kg dose administration; type: functional; outline: as §2
[15] = system: EBV-positive nasopharyngeal cell line; assay: EBV-positive nasopharyngeal colony count obtained from the examination of uniform plate surface areas after a dose of 10 ug/mL; type: functional, cell-based; details: human gammaherpesvirus 4; outline: as §1
[16] = system: EBV-positive nasopharyngeal cell line; assay: Percent colony reduction in cell growth in EBV-positive nasopharyngeal cell lines after administration of 10 ug/mL dose; type: functional, cell-based; details: human gammaherpesvirus 4; outline: as §3
[17] = system: EBV-positive nasopharyngeal cell line; assay: EBV-positive nasopharyngeal colony count obtained from the examination of uniform plate surface areas after a dose of 0.67 ug/mL from Experiment B; type: functional, human gammaherpesvirus 4; outline: as §1
Mus musculus [18] = assay: Base line measurement at a sample size of 4 after second week of 20 mg/kg dose administration in mice; type: functional; outline: as §2
Mus musculus [19] = assay: Base line measurement at a sample size of 4 after first week of 20 mg/kg dose administration in mice; type: functional; outline: as §2
[20] = system: EBV-positive nasopharyngeal cell line; assay: Percent colony reduction in cell growth in EBV-positive nasopharyngeal cell lines after administration of 0.067 ug/mL dose
Mus musculus [21] = assay: Base line measurement at a sample size of 4 after fourth week of 20 mg/kg dose administration in mice; type: functional; outline: as §2
[22] = system: EBV-positive nasopharyngeal cell line; assay: EBV-positive nasopharyngeal colony count obtained from the examination of uniform plate surface areas after a dose of 2.68 ug/mL from Experiment B in mice; type: functional, human gammaherpesvirus 4
[23] = system: EBV-positive nasopharyngeal cell line; assay: Percent colony reduction in cell growth in EBV-positive nasopharyngeal cell lines after in vitro exposure at 1.34 ug/mL
[24] = system: EBV-positive nasopharyngeal cell line; assay: EBV-positive nasopharyngeal colony count obtained from the examination of uniform plate surface areas after a dose of 0.067 ug/mL from Experiment B; type: functional, human gammaherpesvirus 4; outline: as §1
Mus musculus [25] = assay: Base line measurement at a sample size of 5 after fourth week of 5 mg/kg dose administration in mice; type: functional; outline: as §2
Mus musculus [26] = assay: Base line measurement at a sample size of 5 after first week of 5 mg/kg dose administration in mice; type: functional; outline: as §2
[27] = system: EBV-positive nasopharyngeal cell line; assay: EBV-positive nasopharyngeal colony count obtained from the examination of uniform plate surface areas after a dose of 1.34 ug/mL from Experiment B; type: functional, human gammaherpesvirus 4; outline: as §1
Mus musculus [28] = assay: Base line measurement at a sample size of 5 after second week of 5 mg/kg dose administration in mice; type: functional; outline: as §2
[29] = system: EBV-positive nasopharyngeal cell line; assay: EBV-positive nasopharyngeal cells (D98/HR1) survived at concentration of 3.0 ug/mL of compound; type: functional, human gammaherpesvirus 4; outline: as §1
[30] = system: EBV-positive nasopharyngeal cell line; assay: Percent colony reduction in cell growth in EBV-positive nasopharyngeal cell lines (D98/HR1) after administration of 3.0 ug/mL dose; type: functional, human gammaherpesvirus 4; outline: as §3
[31] = system: EBV-positive nasopharyngeal cell line; assay: EBV-positive nasopharyngeal cells (D98/HR1) survived at concentration of 0.3 ug/mL of compound; type: functional, human gammaherpesvirus 4; outline: as §1
[32] = system: EBV-positive nasopharyngeal cell line; assay: EBV-positive nasopharyngeal cells (D98/HR1) survived at concentration of 100 ug/mL of compound; type: functional, human gammaherpesvirus 4; outline: as §1
[33] = system: EBV-positive nasopharyngeal cell line; assay: Percent colony reduction in cell growth in EBV-positive nasopharyngeal cell lines (D98/HR1) after administration of 0.3 ug/mL dose; type: functional, human gammaherpesvirus 4; outline: as §3
[34] = system: EBV-positive nasopharyngeal cell line; assay: Percent colony reduction in cell growth in EBV-positive nasopharyngeal cell lines (D98/HR1) after administration of 100 ug/mL dose; type: functional, human gammaherpesvirus 4; outline: as §3
[35] = system: EBV-positive nasopharyngeal cell line; assay: Percent colony reduction in cell growth in EBV-positive nasopharyngeal cell lines after administration of 6.0 ug/mL dose; type: functional, human gammaherpesvirus 4; outline: as §3
[36] = system: EBV-positive nasopharyngeal cell line; assay: EBV-positive nasopharyngeal colony count obtained from the examination of uniform plate surface areas after a dose of 6.0 ug/mL; type: functional, human gammaherpesvirus 4; outline: as §1
[37] = system: EBV-positive nasopharyngeal cell line; assay: EBV-positive nasopharyngeal colony count obtained from the examination of uniform plate surface areas after a dose of 0.1 ug/mL; type: functional, human gammaherpesvirus 4; outline: as §1
[38] = system: EBV-positive nasopharyngeal cell line; assay: EBV-positive nasopharyngeal colony count obtained from the examination of uniform plate surface areas after a dose of 0.04 ug/mL from experiment A; type: functional, human gammaherpesvirus 4; outline: as §1
[39] = system: EBV-positive nasopharyngeal cell line; assay: EBV-positive nasopharyngeal colony count obtained from the examination of uniform plate surface areas after a dose of 0.4 ug/mL from experiment B; type: functional, human gammaherpesvirus 4; outline: as §1
[40] = system: EBV-positive nasopharyngeal cell line; assay: Percent colony reduction in cell growth in EBV-positive nasopharyngeal cell lines after administration of 0.004 ug/mL dose from experiment B; type: functional, human gammaherpesvirus 4; outline: as §3
[41] = system: EBV-positive nasopharyngeal cell line; assay: EBV-positive nasopharyngeal colony count obtained from the examination of uniform plate surface areas after a dose of 0.004 ug/mL from experiment B; type: functional, human gammaherpesvirus 4; outline: as §1
[42] = system: EBV-positive nasopharyngeal cell line; assay: EBV-positive nasopharyngeal colony count obtained from the examination of uniform plate surface areas after a dose of 0.04 ug/mL from experiment B; type: functional, human gammaherpesvirus 4; outline: as §1
[43] = system: EBV-positive nasopharyngeal cell line; assay: Percent colony reduction in cell growth in EBV-positive nasopharyngeal cell lines after administration of 0.04 ug/mL dose from experiment B; type: functional, human gammaherpesvirus 4; outline: as §3
[44] = system: EBV-positive nasopharyngeal cell line; assay: Percent colony reduction in cell growth in EBV-positive nasopharyngeal cell lines after administration of 0.04 ug/mL dose from experiment A; type: functional, human gammaherpesvirus 4; outline: as §3
[45] = system: EBV-positive nasopharyngeal cell line; assay: Percent colony reduction in cell growth in EBV-positive nasopharyngeal cell lines after administration of 0.4 ug/mL dose from experiment B; type: functional, human gammaherpesvirus 4; outline: as §3

## O=C1C=C(CBr)C(=O)C(CCC2=CC(=O)C=C(CBr)C2=O)=C1
[1]
  Survival: 0.77
Mus musculus [2]
  Baseline: 29.69
Mus musculus [3]
  Baseline: 43.2
Mus musculus [4]
  Baseline: 12.54
[5]
  Reduction: 19%
[6]
  Reduction: 23%
[7]
  Survival: 0.91
[8]
  Reduction: 9%
Mus musculus [9]
  Baseline: 22.32
[10]
  Reduction: 0%
Mus musculus [11]
  Baseline: 17.52
[12]
  Survival: 1
[13]
  Survival: 0.81
Mus musculus [14]
  Baseline: 137.03

## CISPLATIN
[10]; human gammaherpesvirus 4
  Reduction: 60%
[15]
  Survival: 0.03
[12]; human gammaherpesvirus 4
  Survival: 0.4
[16]
  Reduction: 97%

## CC(=O)OCC1=CC(=O)C=C(CCC2=CC(=O)C=C(COC(C)=O)C2=O)C1=O
[17]
  Survival: 1.34
Mus musculus [18]
  Baseline: 94.83
Mus musculus [19]
  Baseline: 34.53
[20]
  Reduction: 30%
Mus musculus [21]
  Baseline: 360.23
[22]
  Survival: 1.35
[23]
  Reduction: -19%
[24]
  Survival: 0.7
Mus musculus [25]
  Baseline: 358.79
Mus musculus [26]
  Baseline: 69.66
[27]
  Survival: 1.19
Mus musculus [28]
  Baseline: 162.76

## COc1cc([C@@H]2c3cc4c(cc3[C@@H](O[C@@H]3O[C@@H]5CO[C@@H](C)O[C@H]5[C@H](O)[C@H]3O)[C@H]3COC(=O)[C@H]23)OCO4)cc(OC)c1O [ETOPOSIDE]
[29]
  Survival: 0.3
[30]
  Reduction: 70%

## CN(Cc1cnc2nc(N)nc(N)c2n1)c1ccc(C(=O)N[C@@H](CCC(=O)O)C(=O)O)cc1 [METHOTREXATE]
[31]
  Survival: 0.4
[32]
  Survival: <0.01
[33]
  Reduction: 60%
[34]
  Reduction: >99%

## CC[C@]1(O)C[C@@H]2CN(CCc3c([nH]c4ccccc34)[C@@](C(=O)OC)(c3cc4c(cc3OC)N(C)[C@H]3[C@@](O)(C(=O)OC)[C@H](OC(C)=O)[C@]5(CC)C=CCN6CC[C@]43[C@@H]65)C2)C1 [VINBLASTINE]
[35]
  Reduction: >99%
[36]
  Survival: <0.01

## O=C1c2c(O)ccc(O)c2C(=O)c2c(NCCNCCO)ccc(NCCNCCO)c21 [MITOXANTRONE]
[37]
  Survival: 0.33

## COc1cccc2c1C(=O)c1c(O)c3c(c(O)c1C2=O)C[C@@](O)(C(=O)CO)C[C@@H]3O[C@H]1C[C@H](N)[C@H](O)[C@H](C)O1 [DOXORUBICIN]
[38]
  Survival: 0.37
[39]
  Survival: <0.1
[40]
  Reduction: 31%
[41]
  Survival: 0.69
[42]
  Survival: 0.18
[43]
  Reduction: 82%
[44]
  Reduction: 63%
[45]
  Reduction: >99%

Source: ChEMBL document CHEMBL1122406, “Bis(bioreductive) alkylating agents: synthesis and biological activity in a nude mouse human carcinoma model” (1983)
